Screening data from PubChem.
This is a sample that favours compounds with a hit; in the whole collection about 3.9% have one here.
TAAR1 ag: human TAAR1 agonists, primary screen, Fluo-8 calcium fluorescence, CHO RD-HGA16 cells; Trace amine-associated receptor 1 (Homo sapiens), Q96RJ0; vehicle wells 0%, saturating PEA agonist 100%; activation, % at 3 µM; hit rate 0.99% among 360,000;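 active = activation above the mean activation of all test compounds in the run plus 3 SD, cut at about 38% in these data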
Target sequence (Q96RJ0 whole entry, looked up): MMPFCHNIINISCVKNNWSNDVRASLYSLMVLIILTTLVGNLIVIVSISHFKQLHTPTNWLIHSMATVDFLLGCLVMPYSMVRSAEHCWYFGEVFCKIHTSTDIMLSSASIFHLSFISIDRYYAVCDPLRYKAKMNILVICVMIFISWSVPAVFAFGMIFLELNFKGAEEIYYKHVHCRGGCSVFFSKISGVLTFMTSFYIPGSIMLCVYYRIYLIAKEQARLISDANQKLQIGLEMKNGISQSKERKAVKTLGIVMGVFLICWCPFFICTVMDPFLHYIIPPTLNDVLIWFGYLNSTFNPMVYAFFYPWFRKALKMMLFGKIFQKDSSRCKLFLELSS
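Assay system: CHO-derived RD-HGA16 cells with stable Gα16 and human TAAR1; timing: 17-24 h seeding, 75 min 37 °C dye, 30 min RT; read-out: % activation from peak over basal fluorescence ratio, DMSO-to-PEA scaled; measured by: kinetic Fluo-8 calcium fluorescence; benchmarks: low control DMSO, high control PEA (EC100); doses: 3 µM single concentration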
TAAR1 antag: human TAAR1 antagonists, primary screen, Fluo-8 calcium fluorescence, CHO RD-HGA16 cells | Trace amine-associated receptor 1 (Homo sapiens), Q96RJ0 | antagonist | inhibition, % at 3 µM | hit rate 1.5% among 360,000;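 active = inhibition above a per-plate cutoff, the mean inhibition of test compounds on that plate plus 3 SD, cut at about 49% in these data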;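 note: 0% = DMSO plus EC80 beta-PEA response and 100% = DMSO alone without agonist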
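Assay system: CHO-derived RD-HGA16 cells stably expressing human TAAR1 plus Gα16. Timing: 140 s kinetic read after compound, 140 s after agonist. Technique: kinetic Fluo-8 calcium fluorescence measurement. Measure: % inhibition of agonist calcium response.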
ANO1 activ: TMEM16A chloride channel activators or potentiators, primary screen, cell-based, HTS. HEK293 TMEM16A/YFP-H148Q/I152L, iodide quench fluorescence; hits give low values. B-score at 10 µM. hit rate 0.3% among 340,000. AID 623877, 2012;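 active = fluorescence-ratio B-score plate-corrected deviation score at least 3 library SD below zero, with starting fluorescence score within 5 deviations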;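 note: channel opened by trigger with iodide after compound preincubation; score built on the fluorescence ratio of max minus min over baseline; more negative score means more quench and so TMEM16A activation or potentiation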
CRFR2-BP ag: agonists of CRF-BP/CRF-R2 complex, primary screen, cell-based, HEK293, calcium dye fluorescence, uHTS. CRF-binding protein / CRF receptor 2 complex (human). calcium dye fluorescence (FLIPR); percent of saturating CRF peptide response. activation, % at 13.2 µM. hit rate 0.46% among 350,000. AID 588473, 2011;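 active = activation of at least 50%, plus an integration ratio under a set limit after plate pattern correction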;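 note: plate controls were neutral control wells without compound for no effect and CRF at EC100 for full effect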
ANO1 block: TMEM16A chloride channel inhibitors, primary screen, cell-based, HTS | Anoctamin-1 (Mus musculus), Q8BHY3 | HEK293 TMEM16A/YFP iodide influx fluorescence, ionomycin | normalized B-score (activity score, 25-100; higher = stronger inhibition) at 10 µM | hit rate 1.2% among 310,000;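 active = ratio plate-corrected score three or more library SD toward inhibition, starting fluorescence score within five deviations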;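 note: score derived from kinetic fluorescence span divided by baseline fluorescence per well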
CRFBP-R2 block: antagonists of CRF-BP/CRF-R2 complex, primary screen, cell-based, HEK293, calcium dye fluorescence, uHTS. CRF-induced calcium fluorescence. inhibition, % at 11.8 µM. hit rate 0.59% among 350,000. AID 588475, 2011;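 active = inhibition of the ligand-induced calcium signal above about 50% at the single tested concentration, limit read from the data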
TAAR1 ag confirm: human TAAR1 agonists, retest of hits, confirmation, Fluo-8 calcium fluorescence, CHO RD-HGA16 cells | hit rate 82% among 2,400 | activation, % at 3 µM | scaled: DMSO 0%, maximal phenethylamine 100% | AID 651783, 2012 | shares compounds with TAAR1 ag;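 active = activation above a cutoff set at the run's mean compound activation plus 3 SD, cut at about 39% in these data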
Ga16 nonsel ag: nonselective calcium mobilization agonists, CHO-Ga16 cells, counter-screen for hTAAR1 agonist project, cell-based, fluorescence, CHO-Ga16 parental line; activation, % at 3 µM; hit rate 50% among 2,400; Fluo-8 calcium fluorescence; normalized to maximal ATP response, DMSO zero; shares compounds with TAAR1 ag;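 active = activation above the run cutoff, the mean activation over all tested wells plus 3 SD, cut at about 12% in these data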;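 note: 0% = DMSO wells and 100% = maximal ATP response on the peak over basal ratio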
TAAR1 desens: TAAR1 desensitization by agonist hits, confirmation, counter-screen for TAAR1 agonist project, cell-based, fluorescence, tachyphylaxis. shares compounds with TAAR1 ag. CHO RD-HGA16 hTAAR1, Fluo-8 calcium, beta-PEA response inhibition. inhibition, % at 3 µM. hit rate 46% among 2,400;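 active = inhibition above the run cutoff, the mean inhibition of all test compounds plus 3 SD, cut at about 49% in these data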;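 note: beta-PEA stimulus applied at its EC80; loss of beta-PEA calcium signal after compound pretreatment read as receptor desensitization; 0% = DMSO with beta-PEA at EC80 and 100% = DMSO alone without agonist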
Ga16 antag count: inhibition of ATP-evoked calcium response in CHO-Ga16 cells, counter-screen for TAAR1 agonist project, cell-based, fluorescence | AID 651952, 2012 | hit rate 39% among 2,400 | shares compounds with TAAR1 ag | CHO-Ga16 ATP-induced calcium, Fluo-8 fluorescence | inhibition, % at 3 µM;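 active = inhibition above the plate's mean compound inhibition plus 3 SD, computed per plate, cut at about 22% in these data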;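 note: 0% = EC80 ATP with DMSO and 100% = DMSO wells without ATP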
Starred values were filed as active, the others as inactive; i = inactive; . = no result shown.

SMILES	TAAR1 ag	TAAR1 antag	ANO1 activ	CRFR2-BP ag	ANO1 block	CRFBP-R2 block	TAAR1 ag confirm	Ga16 nonsel ag	TAAR1 desens	Ga16 antag count
O=C(CSc1nc2ccccc2c(=O)n1Cc1ccc(F)cc1)NCc1cccs1	95*	96*	i	-1	i	11	92*	52*	99*	68*
COc1ccc(CNC(=O)[C@@H](NC(=O)C2CCN(C(=O)[C@@H](N)Cc3ccccc3)CC2)C(C)C)cc1	1	-29	i	1	i	-9	.	.	.	.
Fc1ccc2nc(C(F)(F)F)cc(N3CCOCC3)c2c1	1	1	i	-2	i	28	.	.	.	.
CCOc1ccc(NC(=O)C2CC(=O)N(c3ccc4c(c3)OCCO4)C2)cc1OCC (stereo unspecified)	1	-11	i	-1	i	14	.	.	.	.
CS(=O)(=O)c1cccc(C(=O)Nc2ccc(-c3nc4ccccc4[nH]3)cc2)c1	5	38	i	1	i	-17	.	.	.	.
Nc1cccc(C(=O)NCCNC(=O)c2cccc(N)c2)c1	4	-2	i	-1	i	1	.	.	.	.
Cc1cc(C(F)F)n2ncc(C(=O)NCCc3ccccc3Cl)c2n1	68*	14	i	-3	i	-11	69*	1	32	5
O=C(CSc1nc2[nH]ncc2c(=O)[nH]1)NCCc1ccccc1	57*	12	i	1	i	-4	29	0	13	10
COc1ccc(CN2CCNC(=O)C2CC(=O)NCCC2=CCCCC2)c(F)c1 (stereo unspecified)	35	-26	i	0	i	3	.	.	.	.
CN1CCc2c(c3ccccc3n2C)C1	55*	14	i	-1	i	3	81*	0	37	6
COc1cccc(C(c2sc3nc(C)nn3c2O)N2CCc3ccccc3C2)c1 (stereo unspecified)	54*	-12	i	2	i	1	56*	2	22	8
CCCCCNC(=O)c1ccc2c(=O)n(CCCOCC)c(=S)[nH]c2c1	3	-14	i	0	i	-6	.	.	.	.
Fc1c(F)c(C(F)(F)F)c(F)c(F)c1N/N=C\c1cccs1	92*	75*	i	10	i	-46	70*	86*	71*	80*
COc1ccc(-n2ccnc2SCC(=O)NCc2ccco2)c(OC)c1	6	-28	i	0	i	-7	.	.	.	.
CN(C[C@@H](Cc1cccc2ccccc12)N(C[C@H](Cc1ccccc1)N(CCc1ccccc1)N=O)N=O)N=O	51*	8	i	6	i	-7	76*	3	18	8
CCOC(=O)[C@H]1[C@H]2COc3ccc(Br)cc3[C@@H]2N2C(=O)c3cc(OC)c(OC)cc3NC(=O)[C@@]12C	76*	27	i	0	i	-1	101*	44*	28	7
